This note sets out measurements from ChEMBL document CHEMBL4359889 (Eur J Med Chem, 2019).

For one data set, the system named is NCI-H441. The data set can be described thus: Cytotoxicity in human H441 cells incubated for 72 hrs by alamar blue reagent based assay. It is filed as cell-based. In a few lines: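 Cells seeded at 8,000 per well in RPMI-1640 with 10% FBS, dosed next day across a concentration range for 72 h. Alamar Blue (1:10, in phenol red-free RPMI with 10% FBS) added for 4 h, fluorescence read at ex 530/em 580 nm. IC50 from curve fit; triplicate in three independent sets, mean ± SD.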

The test system of another data set is NCI-H2228. Nature of the data set: Cytotoxicity in human NCI-H2228 cells harboring EML4-fused ALK variant 3 incubated for 72 hrs by alamar blue reagent based assay. It is filed as functional, cell-based. Particulars: NCI-H2228, 72 h; call rule not given here.
A short description of data set [1]: Biodistribution in nude mouse assessed as accumulation in kidney tissue at 100 uCi, iv measured for 30 mins by PET imaging analysis. Particulars: in vivo, 0.5 h. Format: ADME, organism-based. In a few lines:
(§1)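 Dynamic PET 0–10 min after injection under anesthesia, then 10-min static scans at 30 and 60 min. Regions of interest drawn on decay-corrected whole-body coronal images and converted to %ID/cc. Mean ± SD.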

A short description of data set [2]: Octanol/water partition coefficient, logP of compound at 1 uCi vortex for 5 mins and repeated for 4 times by gamma counter method. Format: physicochemical. In a few lines: (§2)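 Vortexed 5 min, repeated four times, then centrifuged 2×5 min at 4000 rpm, 4°C. Value taken from the ratio of octanol to aqueous activity.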
Data set [3] in a line: Biodistribution in nude mouse assessed as accumulation in heart tissue at 100 uCi, iv measured for 10 mins by PET imaging analysis. Format: ADME, organism-based. The settings on record: in vivo. In a few lines: as §1
The nature of data set [4]: Biodistribution in nude mouse assessed as accumulation in brain tissue at 100 uCi, iv measured for 60 mins by PET imaging analysis. Format: ADME, organism-based. Particulars: in vivo, 1 h. In a few lines: as §1
Data set [5] is described as follows: Biodistribution in nude mouse assessed as accumulation in kidney tissue at 100 uCi, iv measured for 10 mins by PET imaging analysis. Format: ADME, organism-based. The settings on record: in vivo. In a few lines:
as §1

The nature of data set [6]: Biodistribution in nude mouse assessed as accumulation in brain tissue at 100 uCi, iv measured for 5 mins by PET imaging analysis. Format: ADME, organism-based. The settings on record: in vivo. A digest of the protocol:
as §1

Data set [7] can be described thus: Biodistribution in nude mouse assessed as accumulation in heart tissue at 100 uCi, iv measured for 5 mins by PET imaging analysis. It is filed as ADME, organism-based. The settings on record: in vivo. A digest of the protocol:
as §1

A short description of data set [8]: Biodistribution in nude mouse assessed as accumulation in muscle tissue at 100 uCi, iv measured for 30 mins by PET imaging analysis. Format: ADME, organism-based. Particulars: in vivo, 0.5 h. A digest of the protocol: as §1
Data set [9] in a line: Biodistribution in nude mouse assessed as accumulation in heart tissue at 100 uCi, iv measured for 30 mins by PET imaging analysis. Format: ADME, organism-based. The settings on record: in vivo, 0.5 h. In a few lines:
as §1

A short description of data set [10]: Biodistribution in nude mouse assessed as accumulation in brain tissue at 100 uCi, iv measured for 30 mins by PET imaging analysis. Format: ADME, organism-based. The settings on record: in vivo, 0.5 h. In a few lines:
as §1

A short description of data set [11]: Biodistribution in nude mouse assessed as accumulation in kidney tissue at 100 uCi, iv measured for 5 mins by PET imaging analysis. It is filed as ADME, organism-based. The settings on record: in vivo. In a few lines: as §1
Data set [12] in a line: Biodistribution in nude mouse assessed as accumulation in heart tissue at 100 uCi, iv measured for 60 mins by PET imaging analysis. Format: ADME, organism-based. The settings on record: in vivo, 1 h. A digest of the protocol: as §1
Data set [13] in a line: Biodistribution in nude mouse assessed as accumulation in muscle tissue at 100 uCi, iv measured for 5 mins by PET imaging analysis. Format: ADME, organism-based. Particulars: in vivo. In a few lines:
as §1

Data set [14] can be described thus: Biodistribution in nude mouse assessed as accumulation in kidney tissue at 100 uCi, iv measured for 60 mins by PET imaging analysis. Format: ADME, organism-based. The settings on record: in vivo, 1 h. A digest of the protocol:
as §1

Data set [15] in a line: Biodistribution in nude mouse assessed as accumulation in brain tissue at 100 uCi, iv measured for 10 mins by PET imaging analysis. It is filed as ADME, organism-based. The settings on record: in vivo. In a few lines:
as §1

The nature of data set [16]: Biodistribution in nude mouse assessed as accumulation in muscle tissue at 100 uCi, iv measured for 60 mins by PET imaging analysis. It is filed as ADME, organism-based. Particulars: in vivo, 1 h. In a few lines:
as §1

Data set [17] is described as follows: Biodistribution in nude mouse assessed as accumulation in liver tissue at 100 uCi, iv measured for 5 mins by PET imaging analysis. It is filed as ADME, organism-based. The settings on record: in vivo. A digest of the protocol:
as §1

Data set [18] in a line: Biodistribution in nude mouse assessed as accumulation in liver tissue at 100 uCi, iv measured for 60 mins by PET imaging analysis. Format: ADME, organism-based. Particulars: in vivo, 1 h. In a few lines:
as §1

Data set [19] is described as follows: Drug uptake in human NCI-H2228 cells harboring EML4-fused ALK variant 3 at 1 uCi incubated for 30 mins by radioactivity-based assay. It is filed as ADME, cell-based. The settings on record: nci-h2228, 0.5 h. A digest of the protocol:
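H2228 cells seeded at 10⁶ per well in RPMI-1640 with 10% FBS. Wells washed twice with ice-cold PBS, cells trypsinized 5 min at 37°C, then gamma counted. Uptake given as cpm per million cells, in triplicate.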

Data set [20] can be described thus: Biodistribution in nude mouse assessed as accumulation in liver tissue at 100 uCi, iv measured for 30 mins by PET imaging analysis. It is filed as ADME, organism-based. Particulars: in vivo, 0.5 h. In a few lines:
as §1

The nature of data set [21]: Lipophilicity, log D of the compound in octanol/pH 7.4 PBS vortex at 1 uCi for 5 mins and repeated for 4 times by gamma counter method. Format: physicochemical. Particulars: octanol/water, pH 7.4, 5 min. A digest of the protocol: as §2
Data set [22] is described as follows: Biodistribution in nude mouse assessed as accumulation in muscle tissue at 100 uCi, iv measured for 10 mins by PET imaging analysis. It is filed as ADME, organism-based. The settings on record: in vivo. A digest of the protocol:
as §1

Data set [23] can be described thus: Biodistribution in nude mouse assessed as accumulation in liver tissue at 100 uCi, iv measured for 10 mins by PET imaging analysis. Format: ADME, organism-based. The settings on record: in vivo. In a few lines:
as §1

Data set [24] is described as follows: Drug uptake in human H441 cells at 1 uCi incubated for 30 mins by radioactivity-based assay. It is filed as ADME, cell-based. Particulars: nci-h441, 0.5 h. A digest of the protocol: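 Medium removed, two ice-cold PBS washes, trypsinised 5 min at 37°C, gamma counted. Uptake expressed as counts per minute per million cells; triplicate.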

SMILES strings stand for the structures.

Consider `CCc1cc2c(cc1N1CCC(N3CCOCC3)CC1)C(C)(C)c1c(c3ccc(C#N)cc3n1CCF)C2=O`, for which the results for the concentration for half-maximal inhibition (IC50) entry in the data set on NCI-H441 and in the data set on NCI-H2228 were “Non-Toxic” and 0.01 µM, respectively.

As to `Cc1cc(Nc2ncc(Cl)c(Nc3ccccc3S(=O)(=O)C(C)C)n2)c(OC(C)C)cc1C1CCN(CCF)CC1`, the IC50 in the data set on NCI-H2228 amounted to 24.2 µM.

`Cc1cc(Nc2ncc(Cl)c(Nc3ccccc3S(=O)(=O)C(C)C)n2)c(OC(C)C)cc1C1CCN(CC[18F])CC1`: the Drug uptake in data set [1] was found to be 7.2 %ID/cc; in data set [3], 7 %ID/cc; in data set [4], 4 %ID/cc; in data set [5], 18.2 %ID/cc; in data set [6], 6.6 %ID/cc; in data set [7], 9.1 %ID/cc. Also, the Drug uptake in [8] was found to be 2.4 %ID/cc; in data set [9], 3.1 %ID/cc; in data set [10], 4.6 %ID/cc; in data set [11], 20.2 %ID/cc; in data set [12], 2.6 %ID/cc; in data set [13], 3.6 %ID/cc. Further, the Drug uptake is listed as 5.7 %ID/cc in data set [14]; 6.5 %ID/cc in data set [15]; 2.1 %ID/cc in [16]; 16.8 %ID/cc in data set [17]; 6.4 %ID/cc in data set [18]; “Active” in data set [19]. Further, the Drug uptake worked out at 9.5 %ID/cc in [20], 3.9 %ID/cc in data set [22] and 17.9 %ID/cc in data set [23]. Moreover, the logP in data set [2] was found to be 0.97. The compound further yielded a logD in data set [21] of 1.51.

With `CCc1cc2c(cc1N1CCC(N3CCOCC3)CC1)C(C)(C)c1c(c3ccc(C#N)cc3n1CC[18F])C2=O`, the Drug uptake entry in [24] is given as “Active”.

In the data set on NCI-H2228, `C[C@@H](Oc1cc(-c2cnn(C3CCN(CCF)CC3)c2)cnc1N)c1c(Cl)ccc(F)c1Cl` returned a half-inhibitory concentration (IC50) of 7.5 µM.

For `C[C@@H](Oc1cc(-c2cnn(C3CCN(CC[18F])CC3)c2)cnc1N)c1c(Cl)ccc(F)c1Cl`, the Drug uptake is recorded as 1.8 %ID/cc in data set [4], 1.2 %ID/cc in data set [16] and “Active” in [19].

For `CCc1cc2c(cc1N1CCC(N3CCOCC3)CC1)C(C)(C)c1[nH]c3cc(C#N)ccc3c1C2=O` [ALECTINIB], the IC50 result in the data set on NCI-H441 is listed as “Non-Toxic”.
